# In article PMC9701462 (Hepatology Communications, 2022):
# Columns and labels:
# Assay type in all cases: in vivo, human
# [1] = test system: subjects with presumed F2/F3 NASH; assay: Collagen biomarkers; settings: for Pro-C3, Mean: plasma
# In short: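 Adults with presumed F2/F3 NASH were randomized 2:1 to oral active or matching placebo, given as 75-mg soft-gelatin capsules once daily in the morning, fasted, for 28 days. Collagen turnover markers were sampled at baseline (Day 1, pre-dose), after 28 days of dosing, and at end of study after a 14-day observation period. Values are summarized as mean, SD, median and range.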
# [2] = Whole-blood pharmacokinetics; settings: subjects with F2/F3 NASH, derived from CL/F and Vc/F estimates
# In short: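 Whole-blood samples were taken on Day 1 and Day 28 of once-daily oral dosing and assayed for parent drug and primary metabolites. Population PK used nonlinear mixed-effects modeling with first-order conditional estimation with interaction. Model choice used −2LL, AIC/BIC, %RSE and residual/VPC diagnostics; predictions ran to 816 h. CIs came from jackknife bootstrap (500 runs). Half-life was derived from CL/F and Vc/F estimates.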
# [3] = test system: subjects with presumed F2/F3 NASH; assay: Phase 2a safety and tolerability; settings: 28 days
# In short: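 Single-blind (subjects only), 2:1 randomized, placebo-controlled, at 10 US sites. Dosing was oral, once daily in the morning, fasted, for 28 days, as 75-mg soft-gelatin capsules. AEs, SAEs, labs (chemistry, hematology, coagulation, urinalysis), ECG, vitals and physical exams were recorded at screening, at Day 1 pre-dose baseline, then weekly for 4 weeks. Results are given as counts and percentages of the safety set per group.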
# [4] = test system: subjects with presumed F2/F3 NASH; assay: Serum liver enzymes ALT and AST, Phase 2a exploratory efficacy; settings: for ALT, Mean: serum
# In short: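 Serum ALT and AST are exploratory efficacy endpoints, taken as absolute and percent change from baseline. Sampling was at Day 1 before dosing, during 28 days of once-daily fasted oral dosing, and after a 14-day off-drug observation period. Analysis used repeated-measures ANOVA/ANCOVA with Bonferroni correction, or Friedman/Savage nonparametric ANOVA when data were non-normal or sparse.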
# [5] = 75 mg QD oral x 28 days, Day 1 (baseline, before dosing), N = 14
# [6] = 75 mg QD oral x 28 days, Day 1 (baseline, before dosing), N = 15
# [7] = 75 mg QD oral x 28 days, Day 14, N = 14
# [8] = 75 mg QD oral x 28 days, Day 14, N = 15
# [9] = 75 mg QD oral x 28 days, Day 28, N = 14
# [10] = 75 mg QD oral x 28 days, Day 28, N = 15
# [11] = 75 mg QD oral x 28 days, Day 42 (after 14-day observation period), N = 14
# [12] = 75 mg QD oral x 28 days, Day 42 (after 14-day observation period), N = 15
# [13] = 225 mg QD oral x 28 days, Day 1 (baseline, before dosing), N = 15
# [14] = 225 mg QD oral x 28 days, Day 1 (baseline, before dosing), N = 16
# [15] = 225 mg QD oral x 28 days, Day 14, N = 15
# [16] = 225 mg QD oral x 28 days, Day 14, N = 16
# [17] = 225 mg QD oral x 28 days, Day 28, N = 15
# [18] = 225 mg QD oral x 28 days, Day 28, N = 16
# [19] = 225 mg QD oral x 28 days, Day 42 (after 14-day observation period), N = 16
substance,measurement,setting,value
Rencofilstat [RCF],"C1M, Mean",[1]; [5],90185.71 pg/mL
same,"C6M, Mean",[1]; [5],25142.86 pg/mL
same,"PRO-C8, Mean",[1]; [6],4985.33 pg/mL
same,"Pro-C3, Mean",[1]; [5],23792.86 pg/mL
same,"C1M, Mean",[1]; [7],80125.00 pg/mL
same,"C6M, Mean",[1]; [7],25825.00 pg/mL
same,"PRO-C8, Mean",[1]; [8],4693.33 pg/mL
same,"Pro-C3, Mean",[1]; [7],22916.67 pg/mL
same,"C1M, Mean",[1]; [9],70490.91 pg/mL
same,"C6M, Mean",[1]; [9],23354.55 pg/mL
same,"PRO-C8, Mean",[1]; [10],4683.33 pg/mL
same,"Pro-C3, Mean",[1]; [9],22933.33 pg/mL
same,"C1M, Mean",[1]; [11],65309.09 pg/mL
same,"C6M, Mean",[1]; [11],23783.33 pg/mL
same,"PRO-C8, Mean",[1]; [12],4923.33 pg/mL
same,"PRO-C8, Mean",[1]; [13],4693.33 pg/mL
same,"C1M, Mean",[1]; [14],70262.50 pg/mL
same,"C6M, Mean",[1]; [14],31406.25 pg/mL
same,"Pro-C3, Mean",[1]; [13],24413.33 pg/mL
same,"PRO-C8, Mean",[1]; [15],4138.13 pg/mL
same,"C1M, Mean",[1]; [16],55843.75 pg/mL
same,"C6M, Mean",[1]; [16],29168.75 pg/mL
same,"Pro-C3, Mean",[1]; [15],22418.75 pg/mL
same,"PRO-C8, Mean",[1]; [17],4416.88 pg/mL
same,"C1M, Mean",[1]; [18],62100.00 pg/mL
same,"C6M, Mean",[1]; [18],31362.5 pg/mL
same,"Pro-C3, Mean",[1]; [17],24043.75 pg/mL
same,"PRO-C8, Mean","[1]; 225 mg QD oral x 28 days, Day 42 (after 14-day observation period), N = 15",4712.94 pg/mL
same,"C1M, Mean",[1]; [19],69850.00 pg/mL
same,"C6M, Mean",[1]; [19],33168.75 pg/mL
same,effective half-life of elimination (T1/2),[2],33.7 ± 11.1 h
same,Subjects with any TEAE,"[3]; 75 mg QD oral, N = 15",5 (33.3%) n (%)
same,TEAE: Back pain,"[3]; 75 mg QD oral, N = 15",0 (0%) n (%)
same,TEAE: Constipation,"[3]; 75 mg QD oral, N = 15",1 (6.7%) n (%)
same,TEAE: Diarrhea,"[3]; 75 mg QD oral, N = 15",0 (0%) n (%)
same,TEAE: Dizziness,"[3]; 75 mg QD oral, N = 15",0 (0%) n (%)
same,TEAE: Gastrointestinal disorders,"[3]; 75 mg QD oral, N = 15",1 (6.7%) n (%)
same,TEAE: Headache,"[3]; 75 mg QD oral, N = 15",0 (0%) n (%)
same,TEAE: Musculoskeletal disorders,"[3]; 75 mg QD oral, N = 15",2 (13.3%) n (%)
same,TEAE: Nervous system disorders,"[3]; 75 mg QD oral, N = 15",1 (6.7%) n (%)
same,deaths or treatment-emergent SAEs (TESAEs),[3]; 75 mg and 225 mg QD oral,No deaths or TESAEs
same,safety signals,[3]; 75 mg and 225 mg QD oral,No safety signals were identified
same,Subjects with any TEAE,"[3]; 225 mg QD oral, N = 17",10 (58.8%) n (%)
same,TEAE: Back pain,"[3]; 225 mg QD oral, N = 17",1 (5.9%) n (%)
same,TEAE: Constipation,"[3]; 225 mg QD oral, N = 17",2 (11.8%) n (%)
same,TEAE: Diarrhea,"[3]; 225 mg QD oral, N = 17",2 (11.8%) n (%)
same,TEAE: Dizziness,"[3]; 225 mg QD oral, N = 17",1 (5.9%) n (%)
same,TEAE: Gastrointestinal disorders,"[3]; 225 mg QD oral, N = 17",5 (29.4%) n (%)
same,TEAE: Headache,"[3]; 225 mg QD oral, N = 17",1 (5.9%) n (%)
same,TEAE: Musculoskeletal disorders,"[3]; 225 mg QD oral, N = 17",2 (11.8%) n (%)
same,TEAE: Nervous system disorders,"[3]; 225 mg QD oral, N = 17",2 (11.8%) n (%)
same,"AST, Mean",[4]; [6],49.47 IU/L
same,"ALT, Mean",[4]; [6],60.53 IU/L
same,"AST, Mean",[4]; [8],39.42 IU/L
same,"ALT, Mean",[4]; [8],47.00 IU/L
same,"AST, Mean",[4]; [10],35.08 IU/L
same,"ALT, Mean",[4]; [10],42.50 IU/L
same,"AST, Mean",[4]; [12],41.45 IU/L
same,"ALT, Mean",[4]; [12],50.00 IU/L
same,"AST, Mean",[4]; [14],31.94 IU/L
same,"ALT, Mean",[4]; [14],36.06 IU/L
same,"AST, Mean",[4]; [16],32.82 IU/L
same,"ALT, Mean",[4]; [16],31.59 IU/L
same,"AST, Mean",[4]; [18],32.38 IU/L
same,"ALT, Mean",[4]; [18],30.56 IU/L
same,"AST, Mean",[4]; [19],31.38 IU/L
